This is an account of results in PMC3110074 (ACS chemical neuroscience, 2011).

The conditions of data set [1]: cited from earlier work.
The subject of data set [2] is TH positive neurons in the SNpc. The following applies: intraperitoneal injection; cited from earlier work.
For data set [3] the following is noted: cited from earlier work. The source holds these as a separate data set.
The next data set deals with 347 kinases. The experiment in a line: Ambit kinase panel screen. The format is binding. The following applies: 3 μM.
The target in the next data set is KIT (Homo sapiens, UniProt P10721). The experiment in a line: Ambit kinase panel screen, KIT. The format is binding. The following applies: suggested from Ambit panel at 3 μM.
The target in a further data set is KIT V559D (Homo sapiens, UniProt P10721, V559D). The experiment in a line: Ambit kinase panel screen, KIT V559D. The following applies: suggested from Ambit panel at 3 μM. The format is binding.
The next data set concerns the target PDGFR-β (Homo sapiens, UniProt P09619). The experiment in a line: Ambit kinase panel screen, PDGFR-β. Type of data set: binding. The following applies: suggested from Ambit panel at 3 μM.
The target in the next data set is TYK2 (Homo sapiens, UniProt P29597). The experiment in a line: Ambit kinase panel screen, TYK2. Type of data set: binding. The following applies: suggested from Ambit panel at 3 μM.
The target of data set [4] is Leucine Rich repeat Kinase 2 (LRRK2) (Homo sapiens, UniProt Q5S007). The experiment in a line: LRRK2 inhibition. Type of data set: biochemical. The following applies: up to 10 μM.
A further data set addresses G2019S LRRK2 (Homo sapiens, UniProt Q5S007, G2019S). The experiment in a line: G2019S LRRK2 inhibition. Type of data set: biochemical. The following applies: up to 10 μM.
The next data set concerns the target CYP P450 1A2 (Homo sapiens, UniProt P05177). The experiment in a line: P450 inhibition 1A2. The format is in vitro ADME. The following applies: read-out: IC50 CYP450 1A2.
In a further data set the target is CYP P450 2A6 (Homo sapiens, UniProt P11509). The experiment in a line: P450 inhibition 2A6. The format is in vitro ADME. The following applies: read-out: IC50 CYP450 2A6.
Another data set addresses CYP P450 2B6 (Homo sapiens, UniProt P20813). The experiment in a line: P450 inhibition 2B6. The format is in vitro ADME. The following applies: read-out: IC50 CYP450 2B6.
The target of the next data set is CYP P450 2C8 (Homo sapiens, UniProt P10632). The experiment in a line: P450 inhibition 2C8. The following applies: read-out: IC50 CYP450 2C8. The format is in vitro ADME.
For the next data set, the target named is CYP P450 2D6 (Homo sapiens, UniProt P10635). The experiment in a line: P450 inhibition 2D6. The format is in vitro ADME. The following applies: read-out: IC50 CYP450 2D6.
The next data set has as its target CYP P450 2E1 (Homo sapiens, UniProt P05181). The experiment in a line: P450 inhibition 2E1. Type of data set: in vitro ADME. The following applies: read-out: IC50 CYP450 2E1.
Data set [5] deals with monoamine oxidase A (MAO-A) (Homo sapiens, UniProt P21397). The experiment in a line: MAO-A inhibition. Type of data set: biochemical. The following applies: read-out: IC50 MAO-A.
The target of data set [6] is monoamine oxidase B (MAO-B) (Homo sapiens, UniProt P27338). The experiment in a line: MAO-B inhibition. Type of data set: biochemical. The following applies: read-out: IC50 MAO-B.
A short description of data set [7]: Microsomal stability, mouse. The following applies: mouse liver microsomes. Type of data set: in vitro ADME. On the technique in general: Liver microsomes are vesicles of endoplasmic reticulum, rich in cytochrome P450 enzymes.
Data set [8] in a line: Microsomal stability, rat. The following applies: rat liver microsomes. The format is in vitro ADME.
Data set [9] can be described thus: Microsomal stability, human. Type of data set: in vitro ADME. The following applies: human liver microsomes.
Data set [10] in a line: Plasma protein binding, mouse. The format is in vitro ADME.
Data set [11] in a line: Plasma protein binding, rat. Type of data set: in vitro ADME.
Data set [12] can be described thus: Plasma protein binding, monkey. Type of data set: in vitro ADME.
Data set [13] can be described thus: Plasma protein binding, human. Type of data set: in vitro ADME.
The next data set is described as follows: Rat pharmacokinetics. The following applies: rats. Type of data set: in vivo, Sprague-Dawley rats. The procedure, abridged: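 Sprague-Dawley rats (n = 3) were dosed 1 mg/kg i.v. or 2 mg/kg by oral gavage. Blood was drawn into EDTA at 5, 15 and 30 min and at 1, 2, 4, 6 and 8 h. Plasma proteins were precipitated with acetonitrile and the test compound quantified by LC-MS/MS. Noncompartmental analysis gave CL, oral bioavailability, Cmax, AUC, t1/2 and Vd.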

The test system of data set [14] is primary mesencephalic dopaminergic neurons exposed to MPP+. Type of data set: cell-based, Sprague Dawley rat. The following applies: for neuroprotective effect (TH-positive neurons): 10 μM MPP+ for 48 hr. In a few lines:
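Ventral mesencephalon from E14 Sprague-Dawley rat embryos was trypsinised (0.25%, 5 min, 37 °C) and triturated. Cells were plated at 200 000/well on poly-D-lysine/laminin in DMEM/10% HIFBS, then switched after 2 h to SATO selection medium for 5 days with daily changes. Test compound (10–1000 nM) was added 15 min before 10 μM MPP+, with 48 h at 37 °C/5% CO2. Cells were fixed in 4% PFA and TH+ neurons counted blinded. Four wells per concentration, three biological replicates; one-way ANOVA.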

Data set [15] can be described thus: Mouse brain penetration time course. The format is in vivo, C57Bl6 mice. The following applies: mice, single oral dose 30 mg/kg.
For the next data set, the target named is P-glycoprotein (PGP) (Homo sapiens, UniProt P08183). The experiment in a line: P-glycoprotein substrate assessment. The format is in vitro ADME.
The subject of data set [16] is c-jun phosphorylation in ventral midbrain. The experiment in a line: Western blot for phospho-c-jun after MPTP. The format is in vivo, C57BL/6J mice. The following applies: MPTP-treated mice, 20 mg/kg oral. The procedure, abridged:
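Mice received the test compound orally 30 min before the first i.p. MPTP-HCl dose and were killed 7 h after that dose; two saline, three MPTP and two MPTP+compound mice. Ventral midbrain was dissected and lysed, and 30 μg nuclear-fraction protein was immunoblotted for phospho-c-jun.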
In general terms: Immunoblotting shows a protein as a band on a membrane.

The subject of data set [17] is p-c-jun in TH-positive neurons of the SNpc. The experiment in a line: Immunohistochemistry for TH and p-c-jun after MPTP. The format is in vivo, C57BL/6J mice. The following applies: single oral dose 30 mg/kg, seven hr. The procedure, abridged: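 The test compound was given orally 30 min before repeated i.p. MPTP-HCl (2 h intervals) to male C57BL/6J mice, which were killed 7 h after the first MPTP dose; three mice per group. 16 μm SN sections (bregma −3.0) were incubated overnight at 4 °C with sheep anti-TH (1:50) and rabbit anti-p-c-jun Ser73 (1:100), then 2 h with Alexa 594/488 secondaries (1:500). DAPI was used for normalisation. TH+ neurons with nuclear p-c-jun were counted.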

Data set [18] concerns p-c-jun in substantia nigra tissue lysate. The experiment in a line: ELISA for p-c-jun target modulation after MPTP. Type of data set: in vivo, C57BL/6J mice. The following applies: MPTP-treated mice. In a few lines:
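Male C57BL/6J mice (11 weeks, 25–30 g) got the test compound orally 30 min before the first of repeated i.p. MPTP-HCl doses given at 2 h intervals, and were killed 7 h after the first MPTP dose. SN nuclear extracts were made with protease and phosphatase inhibitors and protein was measured by BCA. Phospho-c-jun Ser63 in 30 μg protein was read by ELISA in duplicate against a recombinant p-c-jun standard curve. Groups were compared by two-tailed unpaired t test.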
Background: ELISA stands for enzyme-linked immunosorbent assay.

For data set [19], the system named is striatal catecholamine levels. The experiment in a line: Striatal dopamine, DOPAC and HVA levels after MPTP. The following applies: MPTP-treated mice, 30 mg/kg, 7 days. The format is in vivo, C57BL/6J mice.
Another data set has as its target CYP P450 2C9 (Homo sapiens, UniProt P11712). The following applies: read-out: IC50 CYP450 2C9.
Another data set addresses CYP P450 2C19 (Homo sapiens, UniProt P33261). The following applies: read-out: IC50 CYP450 2C19.
The target in another data set is CYP P450 3A4 (Homo sapiens, UniProt P08684). The following applies: read-out: IC50 CYP450 3A4.

Structures are written as SMILES. Where two headings read alike, the source gives them in different places. Bounds are passed on as bounds.

CYP P450 3A4, sequence (P08684 whole entry): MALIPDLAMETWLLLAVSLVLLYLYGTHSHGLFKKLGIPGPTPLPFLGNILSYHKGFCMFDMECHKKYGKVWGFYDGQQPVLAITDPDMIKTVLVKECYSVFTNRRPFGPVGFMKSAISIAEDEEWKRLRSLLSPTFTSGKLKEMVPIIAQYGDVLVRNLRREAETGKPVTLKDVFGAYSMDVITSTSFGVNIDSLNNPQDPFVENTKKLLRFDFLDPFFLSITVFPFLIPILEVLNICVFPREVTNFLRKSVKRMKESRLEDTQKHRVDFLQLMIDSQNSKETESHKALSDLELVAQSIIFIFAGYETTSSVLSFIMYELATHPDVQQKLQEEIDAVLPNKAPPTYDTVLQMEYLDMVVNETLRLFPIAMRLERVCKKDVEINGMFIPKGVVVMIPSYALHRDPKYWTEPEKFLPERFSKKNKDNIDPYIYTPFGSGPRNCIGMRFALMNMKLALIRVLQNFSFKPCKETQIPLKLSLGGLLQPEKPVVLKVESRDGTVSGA
CYP P450 2E1, sequence (P05181 whole entry): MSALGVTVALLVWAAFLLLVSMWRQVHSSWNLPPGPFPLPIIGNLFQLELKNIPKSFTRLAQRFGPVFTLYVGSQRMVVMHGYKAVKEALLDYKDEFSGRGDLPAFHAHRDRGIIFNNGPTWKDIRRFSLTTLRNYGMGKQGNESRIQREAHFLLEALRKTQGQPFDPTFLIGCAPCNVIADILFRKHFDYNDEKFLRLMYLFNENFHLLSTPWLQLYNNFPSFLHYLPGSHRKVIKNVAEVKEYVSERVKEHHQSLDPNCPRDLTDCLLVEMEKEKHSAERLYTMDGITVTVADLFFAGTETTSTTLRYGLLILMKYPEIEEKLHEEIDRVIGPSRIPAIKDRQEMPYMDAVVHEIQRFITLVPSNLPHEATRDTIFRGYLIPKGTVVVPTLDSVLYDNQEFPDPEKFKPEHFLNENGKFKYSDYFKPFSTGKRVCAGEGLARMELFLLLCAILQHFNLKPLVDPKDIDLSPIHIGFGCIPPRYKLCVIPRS
CYP P450 2C19, sequence (P33261 whole entry): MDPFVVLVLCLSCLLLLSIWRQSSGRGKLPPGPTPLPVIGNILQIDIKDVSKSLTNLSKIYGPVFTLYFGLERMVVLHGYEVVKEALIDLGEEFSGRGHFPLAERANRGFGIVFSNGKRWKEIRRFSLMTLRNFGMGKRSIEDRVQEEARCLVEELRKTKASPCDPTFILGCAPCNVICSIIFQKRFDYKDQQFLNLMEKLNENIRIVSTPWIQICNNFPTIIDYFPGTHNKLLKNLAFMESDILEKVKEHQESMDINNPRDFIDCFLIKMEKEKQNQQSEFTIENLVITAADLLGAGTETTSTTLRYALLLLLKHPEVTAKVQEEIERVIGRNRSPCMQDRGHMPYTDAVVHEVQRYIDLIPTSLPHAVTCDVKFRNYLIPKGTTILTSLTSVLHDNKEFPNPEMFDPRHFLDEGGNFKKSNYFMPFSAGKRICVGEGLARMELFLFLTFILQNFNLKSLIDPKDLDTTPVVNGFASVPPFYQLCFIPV
monoamine oxidase A (MAO-A), sequence (P21397 whole entry, species assumed): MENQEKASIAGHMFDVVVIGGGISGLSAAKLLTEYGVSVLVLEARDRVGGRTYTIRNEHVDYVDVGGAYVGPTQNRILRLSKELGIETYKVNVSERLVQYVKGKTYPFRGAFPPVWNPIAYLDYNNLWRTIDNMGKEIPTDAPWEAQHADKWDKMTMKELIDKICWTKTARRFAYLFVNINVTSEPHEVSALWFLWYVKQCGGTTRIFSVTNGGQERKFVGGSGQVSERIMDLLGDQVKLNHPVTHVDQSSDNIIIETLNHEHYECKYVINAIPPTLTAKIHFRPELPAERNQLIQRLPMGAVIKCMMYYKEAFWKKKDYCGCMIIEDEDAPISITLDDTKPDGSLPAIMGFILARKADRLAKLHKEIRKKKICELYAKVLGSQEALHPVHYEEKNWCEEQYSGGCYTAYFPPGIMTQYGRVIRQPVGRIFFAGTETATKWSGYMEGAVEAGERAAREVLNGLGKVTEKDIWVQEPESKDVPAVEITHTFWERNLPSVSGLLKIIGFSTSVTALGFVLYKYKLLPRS
Leucine Rich repeat Kinase 2 (LRRK2), sequence (Q5S007 whole entry): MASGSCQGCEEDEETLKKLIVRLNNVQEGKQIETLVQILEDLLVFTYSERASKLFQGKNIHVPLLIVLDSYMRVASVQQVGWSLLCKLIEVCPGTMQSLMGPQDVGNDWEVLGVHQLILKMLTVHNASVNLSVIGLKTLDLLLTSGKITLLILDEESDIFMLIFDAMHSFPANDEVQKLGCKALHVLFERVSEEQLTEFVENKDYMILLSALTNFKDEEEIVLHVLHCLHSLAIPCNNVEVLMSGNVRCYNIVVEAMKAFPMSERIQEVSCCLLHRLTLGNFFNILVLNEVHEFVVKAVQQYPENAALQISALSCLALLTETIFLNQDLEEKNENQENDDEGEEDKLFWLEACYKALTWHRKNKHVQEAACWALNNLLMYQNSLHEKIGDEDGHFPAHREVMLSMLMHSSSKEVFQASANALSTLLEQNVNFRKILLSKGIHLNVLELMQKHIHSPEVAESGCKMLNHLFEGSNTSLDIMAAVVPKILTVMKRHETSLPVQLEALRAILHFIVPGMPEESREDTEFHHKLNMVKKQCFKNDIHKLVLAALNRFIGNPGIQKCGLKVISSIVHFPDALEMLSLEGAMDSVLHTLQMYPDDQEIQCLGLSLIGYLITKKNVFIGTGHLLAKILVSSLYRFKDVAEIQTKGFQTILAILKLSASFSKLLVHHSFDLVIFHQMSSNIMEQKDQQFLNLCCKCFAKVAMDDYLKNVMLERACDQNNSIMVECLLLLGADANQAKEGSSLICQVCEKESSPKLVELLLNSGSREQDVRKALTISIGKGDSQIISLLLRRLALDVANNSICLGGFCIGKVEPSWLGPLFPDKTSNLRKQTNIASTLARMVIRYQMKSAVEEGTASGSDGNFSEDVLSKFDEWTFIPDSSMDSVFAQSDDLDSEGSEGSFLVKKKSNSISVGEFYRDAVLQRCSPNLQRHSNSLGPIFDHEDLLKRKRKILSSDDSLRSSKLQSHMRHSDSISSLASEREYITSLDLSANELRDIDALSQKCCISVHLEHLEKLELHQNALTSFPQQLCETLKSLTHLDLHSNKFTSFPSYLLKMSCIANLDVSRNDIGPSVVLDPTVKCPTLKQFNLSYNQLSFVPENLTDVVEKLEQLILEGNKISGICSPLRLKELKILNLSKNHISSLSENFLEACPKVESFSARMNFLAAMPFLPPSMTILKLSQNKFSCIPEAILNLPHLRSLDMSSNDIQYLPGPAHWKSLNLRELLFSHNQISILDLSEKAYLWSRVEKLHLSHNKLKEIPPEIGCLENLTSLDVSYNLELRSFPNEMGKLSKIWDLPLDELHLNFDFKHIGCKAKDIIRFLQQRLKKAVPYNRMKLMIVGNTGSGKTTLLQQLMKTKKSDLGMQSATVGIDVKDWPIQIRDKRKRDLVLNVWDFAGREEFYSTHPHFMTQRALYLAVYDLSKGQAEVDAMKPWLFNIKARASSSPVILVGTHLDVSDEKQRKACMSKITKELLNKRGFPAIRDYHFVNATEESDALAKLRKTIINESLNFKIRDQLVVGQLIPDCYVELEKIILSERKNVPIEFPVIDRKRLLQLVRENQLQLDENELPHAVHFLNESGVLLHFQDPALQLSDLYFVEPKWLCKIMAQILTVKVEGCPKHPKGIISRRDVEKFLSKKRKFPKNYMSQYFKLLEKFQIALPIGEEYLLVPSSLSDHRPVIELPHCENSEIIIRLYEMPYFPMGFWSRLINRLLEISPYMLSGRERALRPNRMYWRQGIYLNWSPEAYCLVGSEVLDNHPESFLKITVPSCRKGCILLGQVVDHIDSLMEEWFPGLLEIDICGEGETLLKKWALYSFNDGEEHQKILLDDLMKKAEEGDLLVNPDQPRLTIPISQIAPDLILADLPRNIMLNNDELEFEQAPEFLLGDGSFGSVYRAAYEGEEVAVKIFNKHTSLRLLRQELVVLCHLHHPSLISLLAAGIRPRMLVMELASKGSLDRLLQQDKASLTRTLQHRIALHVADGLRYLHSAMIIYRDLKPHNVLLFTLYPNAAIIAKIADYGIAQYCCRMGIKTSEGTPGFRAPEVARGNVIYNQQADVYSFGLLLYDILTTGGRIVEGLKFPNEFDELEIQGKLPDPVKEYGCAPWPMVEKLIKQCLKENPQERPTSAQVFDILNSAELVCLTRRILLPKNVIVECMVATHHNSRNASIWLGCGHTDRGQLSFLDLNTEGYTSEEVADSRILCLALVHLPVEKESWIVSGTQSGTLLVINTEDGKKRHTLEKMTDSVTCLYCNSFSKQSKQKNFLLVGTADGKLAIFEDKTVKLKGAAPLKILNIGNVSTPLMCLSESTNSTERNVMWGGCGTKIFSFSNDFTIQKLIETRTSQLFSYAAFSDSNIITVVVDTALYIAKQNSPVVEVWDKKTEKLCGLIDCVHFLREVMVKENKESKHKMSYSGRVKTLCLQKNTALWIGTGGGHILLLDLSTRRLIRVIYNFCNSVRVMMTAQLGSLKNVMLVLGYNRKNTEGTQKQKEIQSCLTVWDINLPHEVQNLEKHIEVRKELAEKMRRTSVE
G2019S LRRK2, sequence (Q5S007 whole entry G2019S): as the sequence (Q5S007 whole entry) above, with G2019S counted along it
CYP P450 2C9, sequence (P11712 whole entry): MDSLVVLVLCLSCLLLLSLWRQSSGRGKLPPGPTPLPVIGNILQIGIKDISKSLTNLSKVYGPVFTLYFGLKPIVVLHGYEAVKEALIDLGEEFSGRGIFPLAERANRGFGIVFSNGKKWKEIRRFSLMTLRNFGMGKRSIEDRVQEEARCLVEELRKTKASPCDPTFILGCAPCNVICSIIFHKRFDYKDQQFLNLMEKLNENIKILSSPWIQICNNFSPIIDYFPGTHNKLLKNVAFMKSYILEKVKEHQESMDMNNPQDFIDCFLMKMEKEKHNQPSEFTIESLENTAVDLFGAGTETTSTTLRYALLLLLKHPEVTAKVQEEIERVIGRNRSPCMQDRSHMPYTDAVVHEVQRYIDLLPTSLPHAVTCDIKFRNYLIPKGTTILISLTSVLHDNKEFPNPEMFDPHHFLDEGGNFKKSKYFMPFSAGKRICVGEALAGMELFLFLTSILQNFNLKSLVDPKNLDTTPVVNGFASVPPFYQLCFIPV

For `N[C@@H](Cc1ccc(O)c(O)c1)C(=O)O` [L-DOPA, levodopa], in [1], the initial response rates is on record as approximately 90%.
With `Oc1c2ccccc2c2c3c(cccc13)N=N2` [SP600125], in data set [2], the “protection in the chronic MPTP mouse model” value is on record as “protective”.
In the case of `C#CCN[C@@H]1CCc2ccccc21` [rasagiline], the neuroprotective disease-modifying effects entry in data set [3] (1 mg) was “possible disease-modifying effects”; in data set [3] (2 mg dose, 1176 subjects), “failed to show neuroprotective disease-modifying effects”.
`Cc1ccc(-c2ncn(-c3ccc(Nc4nccc(-c5cccc(N6CCOCC6)c5)n4)cc3)n2)cn1` [SR-3306]: in the data set with 347 kinases, the “number of kinases with any hit” value is on record as 35 out of the 347. The dissociation constant (Kd) on KIT, on KIT V559D, at PDGFR-β and at TYK2 was less than 1 µM in each case. The “inhibition of LRRK2” value in data set [4] was “not inhibited”. The “inhibition of G2019S LRRK2” value against G2019S LRRK2 is reported as “not inhibited”. Further, the IC50 at CYP P450 1A2, on CYP P450 2A6, at CYP P450 2B6, at CYP P450 2C8, at CYP P450 2D6 and at CYP P450 2E1 was more than 50 µM in each case. Besides, the IC50 (in data set [5]; in data set [6]; at CYP P450 2C9; at CYP P450 2C19; on CYP P450 3A4) was more than 50 µM throughout. Besides, the microsomal stability was 26 min in data set [7], 30 min in data set [8] and 28 min in data set [9]. Moreover, the plasma protein binding in [10] worked out at 86%; in data set [11], 97%; in [12] it was 96%; in data set [13], 88%. Also, in “Rat pharmacokinetics” (1 mg/kg i.v.), the clearance rate was 14 mL/min/kg. Besides, in “Rat pharmacokinetics” (2 mg/kg p.o. vs 1 mg/kg i.v.), the “oral bioavailability (%F)” value came out at 31%. Also, the “neuroprotective effect (TH-positive neurons)” value in data set [14] (300 nM) and in [14] (1000 nM) was “greater than 90%” each time. Further, the “effect on number of TH-positive neurons, compound alone” value in data set [14] (1000 nM in the absence of MPP+) is recorded as “no effect compared to control”. In addition, the brain concentration amounted to 3000 nM in data set [15] (4 hr) and 230 nM in data set [15] (24 hr). Further, the “brain concentration above the >90% neuroprotective concentration” value in [15] (8 hr) is recorded as 7 fold. Also, the “P-glycoprotein (PGP) substrate” value on P-glycoprotein (PGP) is “not a P-glycoprotein (PGP) substrate”. The “phospho-c-jun signal by Western blot” value in data set [16] was “decrease in the phospho-c-jun signal”. Further, in [17], the “number of p-c-jun positive cells compared to MPTP treated mice” value is on record as “dramatic decrease (four-fold)”. The “p-c-jun levels in the ventral midbrain by ELISA” value in data set [18] (10 mg/kg oral) is given as “no effect”; in data set [18] (20 mg/kg oral, p< 0.01), “statistically significant reduction”; in [18] (30 mg/kg oral, p < 0.001), “statistically significant reduction”. Further, the “protection of striatal DOPAC levels” value in [19] is listed as “some protection”. Besides, the “protection of striatal dopamine levels” value in [19] is “not able to demonstrate protection”. Also, the “protection of striatal homovanillic acid (HVA) levels” value in [19] is on record as “not able to demonstrate protection”.
